How the values were obtained:
Assay type in all cases: cell-based, human
[1] = system: PBMCs plus Granulocytes; assay: IL-1β secretion assay; settings: for Interleukin 1 beta secreted: PBMCs plus Granulocytes
How it was run: (§1)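 NK cells, MD-PBMCs, PBMCs or granulocytes (1.5 million/mL) or PBMC+granulocytes (0.75 million/mL each), per donor, exposed 24 h, 48 h or 6 days to 0.05–5 μM test compound diluted from DMSO stock, with DMSO controls. Supernatants kept at −70 °C. IL-1β by sandwich ELISA: HRP detection antibody, acid-stopped substrate, A450 against standards. Detection limit 3 pg/mL; triplicates; ANOVA then t test versus control, p<0.05.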

[2] = system: Granulocytes; assay: IL-1β secretion assay
How it was run: as §1

[3] = system: PBMCs; assay: Cell viability, trypan blue exclusion; settings: for Percent Viable Cells / decrease in viability: PBMCs

CCC[CH2][Sn][CH2]CCC [DBT, Dibutyltin]
Interleukin 1 beta secreted ([1]; donor F154, 48 h, 0.05 μM DBT): 358 ± 88 pg/mL
Interleukin 1 beta secreted ([1]; donor F154, 48 h, 0.1 μM DBT): 346 ± 40 pg/mL
Interleukin 1 beta secreted ([1]; donor F154, 48 h, 0.25 μM DBT): 372 ± 47 pg/mL
Interleukin 1 beta secreted ([1]; donor F154, 48 h, 0.5 μM DBT): 372 ± 24 pg/mL
Interleukin 1 beta secreted ([1]; donor F154, 48 h, 1 μM DBT): 322 ± 11 pg/mL
Interleukin 1 beta secreted ([1]; donor F154, 48 h, 2.5 μM DBT): 321 ± 35 pg/mL
Interleukin 1 beta secreted ([1]; donor F154, 48 h, 5 μM DBT): 321 ± 20 pg/mL
Interleukin 1 beta secreted ([1]; donor F154, 6 day, 0.05 μM DBT): 65 ± 34 pg/mL
Interleukin 1 beta secreted ([1]; donor F154, 6 day, 0.1 μM DBT): 31 ± 16 pg/mL
Interleukin 1 beta secreted ([1]; donor F154, 6 day, 0.25 μM DBT): 8 ± 1 pg/mL
Interleukin 1 beta secreted ([1]; donor F154, 6 day, 0.5 μM DBT): 11 ± 0 pg/mL
Interleukin 1 beta secreted ([1]; donor F154, 6 day, 1 μM DBT): 10 ± 0 pg/mL
Interleukin 1 beta secreted ([1]; donor F154, 6 day, 2.5 μM DBT): 3 ± 0 pg/mL
Interleukin 1 beta secreted ([1]; donor F159, 24 h, 0.05 μM DBT): 438 ± 18 pg/mL
Interleukin 1 beta secreted ([1]; donor F159, 24 h, 0.1 μM DBT): 375 ± 28 pg/mL
Interleukin 1 beta secreted ([1]; donor F159, 24 h, 0.25 μM DBT): 648 ± 18 pg/mL
Interleukin 1 beta secreted ([1]; donor F159, 24 h, 0.5 μM DBT): 620 ± 40 pg/mL
Interleukin 1 beta secreted ([1]; donor F159, 24 h, 1 μM DBT): 617 ± 74 pg/mL
Interleukin 1 beta secreted ([1]; donor F159, 24 h, 2.5 μM DBT): 87 ± 12 pg/mL
Interleukin 1 beta secreted ([1]; donor F159, 48 h, 0.05 μM DBT): 109 ± 93 pg/mL
Interleukin 1 beta secreted ([1]; donor F159, 48 h, 0.1 μM DBT): 48 ± 8 pg/mL
Interleukin 1 beta secreted ([1]; donor F159, 48 h, 0.25 μM DBT): 141 ± 16 pg/mL
Interleukin 1 beta secreted ([1]; donor F159, 48 h, 0.5 μM DBT): 226 ± 16 pg/mL
Interleukin 1 beta secreted ([1]; donor F159, 48 h, 1 μM DBT): 311 ± 39 pg/mL
Interleukin 1 beta secreted ([1]; donor F159, 48 h, 2.5 μM DBT): 505 ± 54 pg/mL
Interleukin 1 beta secreted ([1]; donor F159, 48 h, 5 μM DBT): 192 ± 15 pg/mL
Interleukin 1 beta secreted ([1]; donor F159, 6 day, 0.05 μM DBT): 3 ± 2 pg/mL
Interleukin 1 beta secreted ([1]; donor F159, 6 day, 0.1 μM DBT): 3 ± 2 pg/mL
Interleukin 1 beta secreted ([1]; donor F159, 6 day, 0.5 μM DBT): 5 ± 1 pg/mL
Interleukin 1 beta secreted ([1]; donor F159, 6 day, 1 μM DBT): 5 ± 1 pg/mL
Interleukin 1 beta secreted ([1]; donor F159, 6 day, 2.5 μM DBT): 7 ± 1 pg/mL
Interleukin 1 beta secreted ([1]; donor F173, 24 h, 0.05 μM DBT): 150 ± 26 pg/mL
Interleukin 1 beta secreted ([1]; donor F173, 24 h, 0.1 μM DBT): 168 ± 34 pg/mL
Interleukin 1 beta secreted ([1]; donor F173, 24 h, 0.25 μM DBT): 146 ± 12 pg/mL
Interleukin 1 beta secreted ([1]; donor F173, 24 h, 0.5 μM DBT): 165 ± 13 pg/mL
Interleukin 1 beta secreted ([1]; donor F173, 24 h, 1 μM DBT): 632 ± 19 pg/mL
Interleukin 1 beta secreted ([1]; donor F173, 24 h, 2.5 μM DBT): 287 ± 22 pg/mL
Interleukin 1 beta secreted ([1]; donor F173, 24 h, 5 μM DBT): 140 ± 10 pg/mL
Interleukin 1 beta secreted ([1]; donor F173, 48 h, 0.05 μM DBT): 57 ± 35 pg/mL
Interleukin 1 beta secreted ([1]; donor F173, 48 h, 0.1 μM DBT): 17 ± 2 pg/mL
Interleukin 1 beta secreted ([1]; donor F173, 48 h, 0.25 μM DBT): 42 ± 6 pg/mL
Interleukin 1 beta secreted ([1]; donor F173, 48 h, 0.5 μM DBT): 32 ± 1 pg/mL
Interleukin 1 beta secreted ([1]; donor F173, 48 h, 1 μM DBT): 160 ± 2 pg/mL
Interleukin 1 beta secreted ([1]; donor F173, 48 h, 2.5 μM DBT): 124 ± 3 pg/mL
Interleukin 1 beta secreted ([1]; donor F173, 48 h, 5 μM DBT): 63 ± 1 pg/mL
average of the maximum fold increase in IL-β secretion ([1]; PBMCs+granulocytes, 24 h, across donors): 3.8 fold
fold increase in IL-1β secretion ([1]; PBMCs+granulocytes, donor F159, 24 h, 0.25 μM DBT): 1.9 fold
fold increase in IL-1β secretion ([1]; PBMCs+granulocytes, donor F159, 24 h, 0.5 μM DBT): 1.8 fold
fold increase in IL-1β secretion ([1]; PBMCs+granulocytes, donor F159, 24 h, 1 μM DBT): 1.8 fold
fold increase in IL-1β secretion ([1]; PBMCs+granulocytes, donor F159, 48 h, 0.25 μM DBT): 35 fold
fold increase in IL-1β secretion ([1]; PBMCs+granulocytes, donor F159, 48 h, 0.5 μM DBT): 56 fold
fold increase in IL-1β secretion ([1]; PBMCs+granulocytes, donor F159, 48 h, 1 μM DBT): 77 fold
Secretion of IL-1β ([2]; 4 donors, 24 h, any of the conditions tested, limit of detection): ≤ 3 pg/mL
average of the maximum fold increase in IL-β secretion ([2]; 24 h, across donors): 3.7 fold
change in IL-1β secretion ([2]; 48 h, 0.25–5 μM DBT, cells from 3 of the 4 donors): increases
average decrease in viability ([3]; PBMC, 24 h, 5 μM DBT): 31%
Percent Viable Cells ([3]; 24 h, 0.05 μM DBT): 96±4%
Percent Viable Cells ([3]; 24 h, 0.1 μM DBT): 97±3%
Percent Viable Cells ([3]; 24 h, 0.25 μM DBT): 96±3%
Percent Viable Cells ([3]; 24 h, 0.5 μM DBT): 95±3%
Percent Viable Cells ([3]; 24 h, 1 μM DBT): 86±7%
Percent Viable Cells ([3]; 24 h, 2.5 μM DBT): 69±10 %
Percent Viable Cells ([3]; 24 h, 5 μM DBT): 65±8 %
decrease in viability ([3]; 24 h, 2.5 and 5 μM DBT): 25%
Percent Viable Cells ([3]; 48 h, 0.05 μM DBT): 93±3%
Percent Viable Cells ([3]; 48 h, 0.1 μM DBT): 94±4%
Percent Viable Cells ([3]; 48 h, 0.25 μM DBT): 94±4%
Percent Viable Cells ([3]; 48 h, 0.5 μM DBT): 91±8%
Percent Viable Cells ([3]; 48 h, 1 μM DBT): 74±16%
Percent Viable Cells ([3]; 48 h, 2.5 μM DBT): 56±13 %
decrease in viability ([3]; 48 h, 2.5 μM DBT): 38%
Percent Viable Cells ([3]; 48 h, 5 μM DBT): 56±8 %
decrease in viability ([3]; 48 h, 5 μM DBT): 35%
Percent Viable Cells ([3]; 6 day, 0.05 μM DBT): 68±45%
Percent Viable Cells ([3]; 6 day, 0.1 μM DBT): 87±11%
Percent Viable Cells ([3]; 6 day, 0.25 μM DBT): 69±33%
Percent Viable Cells ([3]; 6 day, 0.5 μM DBT): 68±13%
Percent Viable Cells ([3]; 6 day, 1 μM DBT): 43±12%
Percent Viable Cells ([3]; 6 day, 2.5 μM DBT): 36±25%
Percent Viable Cells ([3]; 6 day, 5 μM DBT): 42±15%

— article PMC5114172 (Journal of applied toxicology : JAT, 2016)
